Measured values taken from ChEMBL document CHEMBL4152256, “Structure-activity relationship of new antimalarial 1-aryl-3-susbtituted propanol derivatives: Synthesis, preliminary toxicity profiling, parasite life cycle stage studies, target exploration, and targeted delivery” (Eur J Med Chem, 2018).

Legend:
[1] = Genotoxicity in Salmonella typhimurium TA1535 harboring pSK1002 assessed as survival at 0.008 mg/ml in absence of Sprague-Dawley rat liver S9 fraction after by SOS/umu assay relative to control; format: toxicity, organism-based; details: salmonella enterica subsp. enterica serovar typhimurium, read-out: Survival
[2] = Genotoxicity in Salmonella typhimurium TA1535 harboring pSK1002 assessed as survival at 0.002 mg/ml in presence of Sprague-Dawley rat liver S9 fraction after by SOS/umu assay relative to control; format: toxicity, organism-based; details: salmonella enterica subsp. enterica serovar typhimurium, read-out: Survival
[3] = Genotoxicity in Salmonella typhimurium TA1535 harboring pSK1002 assessed as umu gene induction at 0.031 mg/ml in absence of Sprague-Dawley rat liver S9 fraction after by SOS/umu assay relative to control; format: toxicity, organism-based; details: salmonella enterica subsp. enterica serovar typhimurium, read-out: FC
[4] = Genotoxicity in Salmonella typhimurium TA1535 harboring pSK1002 assessed as survival at 0.008 mg/ml in presence of Sprague-Dawley rat liver S9 fraction after by SOS/umu assay relative to control; format: toxicity, organism-based; details: salmonella enterica subsp. enterica serovar typhimurium, read-out: Survival
[5] = Genotoxicity in Salmonella typhimurium TA1535 harboring pSK1002 assessed as survival at 0.125 mg/ml in absence of Sprague-Dawley rat liver S9 fraction after by SOS/umu assay relative to control; format: toxicity, organism-based; details: salmonella enterica subsp. enterica serovar typhimurium, read-out: Survival
[6] = Genotoxicity in Salmonella typhimurium TA1535 harboring pSK1002 assessed as umu gene induction at 0.016 mg/ml in absence of Sprague-Dawley rat liver S9 fraction after by SOS/umu assay relative to control; format: toxicity, organism-based; details: salmonella enterica subsp. enterica serovar typhimurium, read-out: FC
[7] = Cytotoxicity against human HepG2A16 cells by MTT assay; format: cell-based
Method in brief: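 MTT viability assay on HepG2-A16 cells, giving CC50 values.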

[8] = Genotoxicity in Salmonella typhimurium TA1535 harboring pSK1002 assessed as survival at 0.002 mg/ml in absence of Sprague-Dawley rat liver S9 fraction after by SOS/umu assay relative to control; format: toxicity, organism-based; details: salmonella enterica subsp. enterica serovar typhimurium, read-out: Survival
[9] = Genotoxicity in Salmonella typhimurium TA1535 harboring pSK1002 assessed as umu gene induction at 0.002 mg/ml in absence of Sprague-Dawley rat liver S9 fraction after by SOS/umu assay relative to control; format: toxicity, organism-based; details: salmonella enterica subsp. enterica serovar typhimurium, read-out: FC
[10] = Genotoxicity in Salmonella typhimurium TA1535 harboring pSK1002 assessed as survival at 0.031 mg/ml in absence of Sprague-Dawley rat liver S9 fraction after by SOS/umu assay relative to control; format: toxicity, organism-based; details: salmonella enterica subsp. enterica serovar typhimurium, read-out: Survival
[11] = Genotoxicity in Salmonella typhimurium TA1535 harboring pSK1002 assessed as umu gene induction at 0.063 mg/ml in absence of Sprague-Dawley rat liver S9 fraction after by SOS/umu assay relative to control; format: toxicity, organism-based; details: salmonella enterica subsp. enterica serovar typhimurium, read-out: FC
[12] = Genotoxicity in Salmonella typhimurium TA1535 harboring pSK1002 assessed as survival at 0.001 mg/ml in presence of Sprague-Dawley rat liver S9 fraction after by SOS/umu assay relative to control; format: toxicity, organism-based; details: salmonella enterica subsp. enterica serovar typhimurium, read-out: Survival
Plasmodium falciparum [13] = experiment: Antiplasmodial activity against chloroquine-sensitive Plasmodium falciparum 3D7 by [3H]-hypoxanthine incorporation assay; format: functional, organism-based
Method in brief: (§1)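 Blood-stage P. falciparum 3D7 and FCR-3 were tested by a modified [3H]-hypoxanthine incorporation assay. Chloroquine was the reference in all runs.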

[14] = Genotoxicity in Salmonella typhimurium TA1535 harboring pSK1002 assessed as umu gene induction at 0.008 mg/ml in presence of Sprague-Dawley rat liver S9 fraction after by SOS/umu assay relative to control; format: toxicity, organism-based; details: salmonella enterica subsp. enterica serovar typhimurium, read-out: FC
[15] = Genotoxicity in Salmonella typhimurium TA1535 harboring pSK1002 assessed as umu gene induction at 0.001 mg/ml in absence of Sprague-Dawley rat liver S9 fraction after by SOS/umu assay relative to control; format: toxicity, organism-based; details: salmonella enterica subsp. enterica serovar typhimurium, read-out: FC
[16] = Genotoxicity in Salmonella typhimurium TA1535 harboring pSK1002 assessed as umu gene induction at 0.125 mg/ml in absence of Sprague-Dawley rat liver S9 fraction after by SOS/umu assay relative to control; format: toxicity, organism-based; details: salmonella enterica subsp. enterica serovar typhimurium, read-out: FC
[17] = Genotoxicity in Salmonella typhimurium TA1535 harboring pSK1002 assessed as umu gene induction at 0.001 mg/ml in presence of Sprague-Dawley rat liver S9 fraction after by SOS/umu assay relative to control; format: toxicity, organism-based; details: salmonella enterica subsp. enterica serovar typhimurium, read-out: FC
[18] = Genotoxicity in Salmonella typhimurium TA1535 harboring pSK1002 assessed as survival at 0.063 mg/ml in absence of Sprague-Dawley rat liver S9 fraction after by SOS/umu assay relative to control; format: toxicity, organism-based; details: salmonella enterica subsp. enterica serovar typhimurium, read-out: Survival
[19] = Genotoxicity in Salmonella typhimurium TA1535 harboring pSK1002 assessed as survival at 0.125 mg/ml in presence of Sprague-Dawley rat liver S9 fraction after by SOS/umu assay relative to control; format: toxicity, organism-based; details: salmonella enterica subsp. enterica serovar typhimurium, read-out: Survival
[20] = Genotoxicity in Salmonella typhimurium TA1535 harboring pSK1002 assessed as umu gene induction at 0.063 mg/ml in presence of Sprague-Dawley rat liver S9 fraction after by SOS/umu assay relative to control; format: toxicity, organism-based; details: salmonella enterica subsp. enterica serovar typhimurium, read-out: FC
[21] = Genotoxicity in Salmonella typhimurium TA1535 harboring pSK1002 assessed as umu gene induction at 0.004 mg/ml in absence of Sprague-Dawley rat liver S9 fraction after by SOS/umu assay relative to control; format: toxicity, organism-based; details: salmonella enterica subsp. enterica serovar typhimurium, read-out: FC
[22] = Genotoxicity in Salmonella typhimurium TA1535 harboring pSK1002 assessed as survival at 0.063 mg/ml in presence of Sprague-Dawley rat liver S9 fraction after by SOS/umu assay relative to control; format: toxicity, organism-based; details: salmonella enterica subsp. enterica serovar typhimurium, read-out: Survival
[23] = Genotoxicity in Salmonella typhimurium TA1535 harboring pSK1002 assessed as survival at 0.016 mg/ml in absence of Sprague-Dawley rat liver S9 fraction after by SOS/umu assay relative to control; format: toxicity, organism-based; details: salmonella enterica subsp. enterica serovar typhimurium, read-out: Survival
[24] = Genotoxicity in Salmonella typhimurium TA1535 harboring pSK1002 assessed as survival at 0.004 mg/ml in absence of Sprague-Dawley rat liver S9 fraction after by SOS/umu assay relative to control; format: toxicity, organism-based; details: salmonella enterica subsp. enterica serovar typhimurium, read-out: Survival
[25] = Genotoxicity in Salmonella typhimurium TA1535 harboring pSK1002 assessed as umu gene induction at 0.016 mg/ml in presence of Sprague-Dawley rat liver S9 fraction after by SOS/umu assay relative to control; format: toxicity, organism-based; details: salmonella enterica subsp. enterica serovar typhimurium, read-out: FC
[26] = Genotoxicity in Salmonella typhimurium TA1535 harboring pSK1002 assessed as umu gene induction at 0.002 mg/ml in presence of Sprague-Dawley rat liver S9 fraction after by SOS/umu assay relative to control; format: toxicity, organism-based; details: salmonella enterica subsp. enterica serovar typhimurium, read-out: FC
Plasmodium falciparum [27] = experiment: Antiplasmodial activity against multidrug-resistant Plasmodium falciparum FCR-3 by [3H]-hypoxanthine incorporation assay; format: functional, organism-based, FCR-3/Gambia; method in brief: as §1
[28] = Genotoxicity in Salmonella typhimurium TA1535 harboring pSK1002 assessed as umu gene induction at 0.125 mg/ml in presence of Sprague-Dawley rat liver S9 fraction after by SOS/umu assay relative to control; format: toxicity, organism-based; details: salmonella enterica subsp. enterica serovar typhimurium, read-out: FC
[29] = Genotoxicity in Salmonella typhimurium TA1535 harboring pSK1002 assessed as umu gene induction at 0.031 mg/ml in presence of Sprague-Dawley rat liver S9 fraction after by SOS/umu assay relative to control; format: toxicity, organism-based; details: salmonella enterica subsp. enterica serovar typhimurium, read-out: FC
[30] = Genotoxicity in Salmonella typhimurium TA1535 harboring pSK1002 assessed as survival at 0.001 mg/ml in absence of Sprague-Dawley rat liver S9 fraction after by SOS/umu assay relative to control; format: toxicity, organism-based; details: salmonella enterica subsp. enterica serovar typhimurium, read-out: Survival
[31] = Plasmodium falciparum, FCR-3/Gambia, 3 h

Compound	viability at 0.008 mg/ml [1]	viability at 0.002 mg/ml [2]	fold induction at 0.031 mg/ml [3]	viability at 0.008 mg/ml [4]	viability at 0.125 mg/ml [5]	fold induction at 0.016 mg/ml [6]	viability at 0.002 mg/ml [8]	fold induction at 0.002 mg/ml [9]	viability at 0.031 mg/ml [10]	fold induction at 0.063 mg/ml [11]	viability at 0.001 mg/ml [12]	fold induction at 0.008 mg/ml [14]	fold induction at 0.001 mg/ml [15]	fold induction at 0.125 mg/ml [16]	fold induction at 0.001 mg/ml [17]	viability at 0.063 mg/ml [18]	viability at 0.125 mg/ml [19]	fold induction at 0.063 mg/ml [20]	fold induction at 0.004 mg/ml [21]	viability at 0.063 mg/ml [22]	further results
COc1ccccc1N1CCN(CCC(O)c2ccc(F)c3ccccc23)CC1 (stereo not given)	67.1%	102%	1.3	99.1%	55.9%	1.3	65.2%	1.5	58.4%	0.9	112%	1	1.3	0.9	0.9	61.5%	84.4%	0.7	1.1	88.4%	CC50 ([7]; HepG2A16 cells): 30.4 µM; IC50 (Plasmodium falciparum [13]; Plasmodium falciparum, 3D7): 0.07 µM; viability at 0.016 mg/ml [23]: 63%; viability at 0.004 mg/ml [24]: 66.5%; fold induction at 0.016 mg/ml [25]: 1; fold induction at 0.002 mg/ml [26]: 1; IC50 (Plasmodium falciparum [27]; [31]): 0.22 µM; fold induction at 0.125 mg/ml [28]: 0.7; fold induction at 0.031 mg/ml [29]: 0.6; viability at 0.001 mg/ml [30]: 70.5%
OC(CCN1CCN(c2ccc(F)cc2)CC1)c1ccc(F)c2ccccc12 (stereo not given)	122%	100%	0.7	98.7%	56.2%	0.7	110%	0.7	87%	0.5	101%	0.7	0.7	0.7	0.9	118%	59.6%	0.5	0.8	112%	CC50 ([7]; HepG2A16 cells): 29.4 µM; IC50 (Plasmodium falciparum [13]; Plasmodium falciparum, 3D7): 0.43 µM; viability at 0.016 mg/ml [23]: 85.4%; viability at 0.004 mg/ml [24]: 87.9%; fold induction at 0.016 mg/ml [25]: 0.9; fold induction at 0.002 mg/ml [26]: 0.8; IC50 (Plasmodium falciparum [27]; [31]): 4.05 µM; fold induction at 0.125 mg/ml [28]: 0.7; fold induction at 0.031 mg/ml [29]: 0.5; viability at 0.001 mg/ml [30]: 111%
COc1ccccc1N1CCN(CCC(O)c2ccc(F)cc2)CC1 (stereo in doubt; 66)	114%	80.7%	1	88.2%	107%	1	114%	1	116%	0.9	91.6%	1	1.1	0.9	1.3	108%	89.8%	0.9	1.1	100%	CC50 [7]: 19.5 µM; IC50 (Plasmodium falciparum [13]): 7.31 µM; viability at 0.016 mg/ml [23]: 108%; viability at 0.004 mg/ml [24]: 108%; fold induction at 0.016 mg/ml [25]: 1.1; fold induction at 0.002 mg/ml [26]: 1.2; IC50 (Plasmodium falciparum [27]): 0.19 µM; fold induction at 0.125 mg/ml [28]: 1; fold induction at 0.031 mg/ml [29]: 0.9; viability at 0.001 mg/ml [30]: 110%
